Screening data deposited in PubChem BioAssay by several laboratories.
NR2E3 ag-1 – activates human photoreceptor nuclear receptor NR2E3 | Q9Y5X4 | GST-NR2E3/biotin-RetCOR TR-FRET, 1536-well | inhibition of corepressor binding, % at 4.78 µM | actives 0.12% (n = 320,000) | AID 2300;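 active means percent inhibition above the cutoff of mean plus 3 SD of all tested compounds, set per screening campaign, cut at about 20% in these data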;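 further: 0% = DMSO wells and 100% = biotin wells as full block of FRET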
Target sequence (Q9Y5X4 whole entry, looked up): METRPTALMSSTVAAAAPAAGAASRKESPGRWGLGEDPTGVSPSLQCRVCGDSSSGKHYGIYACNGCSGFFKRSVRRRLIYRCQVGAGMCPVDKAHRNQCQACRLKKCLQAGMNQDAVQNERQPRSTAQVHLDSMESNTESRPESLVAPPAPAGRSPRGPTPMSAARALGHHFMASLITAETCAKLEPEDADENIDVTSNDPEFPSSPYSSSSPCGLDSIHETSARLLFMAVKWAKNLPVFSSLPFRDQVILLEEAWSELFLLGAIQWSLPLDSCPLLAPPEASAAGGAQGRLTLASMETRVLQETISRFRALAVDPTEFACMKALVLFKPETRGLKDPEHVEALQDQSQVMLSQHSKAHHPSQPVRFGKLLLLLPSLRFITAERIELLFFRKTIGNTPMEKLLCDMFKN
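System: GST-tagged NR2E3 plus biotinylated RetCOR corepressor; Amount: 1.35 nM GST-tagged NR2E3 final; Dosing: single nominal compound dose of 4.8 µM; Schedule: 5 h incubation at 4 °C; Technique: TR-FRET with europium anti-GST and streptavidin-D2, 340 nm excitation; Controls: biotin wells as high control, 0.6% DMSO wells as low control.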
NR2E3 ag-2 – human photoreceptor-specific nuclear receptor agonism; Q9Y5X4; CHO-S Gal4-NCOR/VP16-NR2E3 two-hybrid, luciferase; inhibition of corepressor binding, % at 3.98 µM; actives 0.35% (n = 360,000); AID 602229;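 active means inhibition above the mean of all tested compounds plus 3 SD, cut at about 70% in these data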;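 further: 0% = DMSO with NR2E3 transfected cells and 100% = cells lacking NR2E3 construct; higher means lower luciferase signal from less NR2E3 corepressor binding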
Rev-erbA mod – modulates human Rev-erb alpha binding to DNA | Rev-erbα–FITC-DNA binding, fluorescence polarization, 90 min | actives 0.79% (n = 370,000) | P20393 | activity, % at 10 µM;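 active means activity above about 14%, limit read from the data; passing the limit was not always enough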;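 further: 0% = DMSO wells with 35 nM protein and 100% = DMSO wells with 750 nM protein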
PG9 Ab binder – binds the HIV-1 gp120 antibody PG9. TR-FRET gp120-PG9 antibody binding. AID 624416. actives 0.43% (n = 360,000). inhibition, % at 6.7 µM; in the data active means inhibition above about 8.5%
Rev-erbA confirm – Rev-erb alpha (human) modulation, hit confirmation. actives 61% (n = 3,000). Rev-erb alpha FITC-DNA binding, fluorescence polarization, 90 min. activation, % at 25 µM. shares compounds with Rev-erbA mod. AID 1259319;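 active means activation at or above a set limit, or at least 3 SD above the negative control mean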;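 further: 0% = 35 nM protein with DMSO and 100% = 750 nM protein high control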
RORg counter – RORgamma DNA-binding activity, dose-response counter-screen; purified RORgamma protein-FITC-DNA binding, fluorescence polarization; shares compounds with Rev-erbA mod; actives 8% (n = 910); IC50, µM;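 active means Compounds whose fitted half-maximal concentration for disrupting protein-DNA binding is below 10 micromolar; the record names Rev-erb in its text, so the target is in doubt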
* hit, by the source's call; i = inactive; nt = no result given. Shown are actives, neighbours in structure and some others; about 1.5% of the full set was active somewhere.

SMILES	NR2E3 ag-1	NR2E3 ag-2	Rev-erbA mod	PG9 Ab binder	Rev-erbA confirm	others
CN(C)c1ccc(C(C(=O)NCC2CCCO2)N(C(=O)c2snc(C(N)=O)c2N)c2ccccc2)cc1 (stereo not given)	-3	-22	38*	-3	10
Fc1ccccc1Oc1nc(-c2ccncc2)nc2ccccc12	0	-6	33*	0	15
COc1ccc(S(=O)(=O)N(C)C[C@H]2Oc3c(NC(=O)Nc4c(C)noc4C)cccc3C(=O)N([C@H](C)CO)C[C@@H]2C)cc1	nt	5	1	-3	nt
Cc1cc(C)cc(N(CC(=O)NC2CCC(C)CC2)S(=O)(=O)c2ccc(C(C)(C)C)cc2)c1 (stereo not given)	nt	nt	0	nt	nt
CCCCCCOC(=O)C1=C(C)NC(=O)NC1c1ccc2c(c1)OCO2 (stereo not given)	2	-16	17*	-4	14
Cc1csc2nc(NC(=O)c3ccccc3)sc(=O)c12	-6	-1	24*	0	16
COc1cccc(N2CCN(CC(=O)c3c[nH]c4ccc(OC)cc34)CC2C)c1 (stereo not given)	2	5	-3	2	nt
C=CCc1c(C)c(C#N)c2nc3ccccc3n2c1N1CCCCC1	0	-9	43*	-3	6
CC(=O)c1ccc(N2CCN(C(=O)/C=C/c3ccc(S(=O)(=O)N4CCOCC4)cc3)CC2)cc1	5	-9	-1	0	nt
CCCN1C=CC(=CC=C(C#N)C#N)C=C1	-13	8	28*	-13	13
COc1ccccc1Nc1nn2c(=O)c3ccc(C(=O)N4CCCCC4)cc3nc2s1	3	-9	0	-2	nt
C[n+]1cc(C(=O)N2CCCCC2)ccc1/C=C/c1c[nH]c2ccccc12	-1	-1	75*	-10	58*	RORg counter=>40
COc1cc(C(=O)NCc2cccnc2)ccc1OCC(=O)Nc1cccc(C(F)(F)F)c1	5	8	18*	0	7
CC(=O)[C@@]1(O)Cc2c(O)c3c(c(O)c2[C@H](O[C@H]2C[C@H](N)[C@H](O)[C@H](C)O2)C1)C(=O)c1ccccc1C3=O	nt	14	24*	-6	11*
CCOC(=O)Cn1c(-c2nonc2NC(=O)c2ccccc2F)nc2ccccc21	-1	19	27*	0	15
CCOC(=O)c1nn2c(C(F)(F)F)cc(-c3ccc(OC)cc3)nc2c1Br	1	-10	41*	-1	5
COC(=O)c1cc(COc2ccc3c(c2)oc(=O)c2ccccc23)c(C)o1	-2	-7	29*	2	24*
Cc1c(C)n(Cc2ccc(-c3ccccc3C(=O)O)cc2)c2ccc(C(=O)N[C@@H](C)c3ccc([N+](=O)[O-])cc3)cc12	nt	nt	0	nt	nt
CCCCOC(=O)CSc1nc(N)c(C#N)c(-c2ccc(OCC)cc2)c1C#N	-3	2	49*	0	36*	RORg counter=>40
COC(=O)C1CN(Cc2ccc(OC)cc2)CCS(=O)(=O)N1Cc1ccc(C)cc1 (stereo not given)	nt	nt	2	nt	nt
C=CCN1C(=O)/C(=C2/Sc3ccc(OC)cc3N2C)SC1=NCc1ccccc1	4	-3	55*	-2	47*	RORg counter=>40
Cc1ccnc(NC(=O)CNC(=O)c2sc3ccccc3c2Cl)c1	8	-56	35*	6	6
CC1=C(C(=O)OC2CCCCC2)C(c2ccccc2Br)NC(=O)N1 (stereo not given)	2	-26	15*	0	15
Cc1cnc(NC(=O)c2cncc(Br)c2)s1	-1	-42	-6	-2	nt
CCc1cc2ccc(C)c(C)c2nc1SCC(=O)Nc1cc(C)on1	1	20	16	1	nt
SMILES	NR2E3 ag-1	NR2E3 ag-2	Rev-erbA mod	PG9 Ab binder	Rev-erbA confirm	others
COc1ccc(C(C)=O)cc1Cn1c(C)c(C(=O)NCc2cccc(Cl)c2)sc1=O	nt	27	8	0	nt
O=c1[nH]c(=S)c2[nH]c(=S)n(-c3ccccc3)c2[nH]1	nt	-12	15*	-3	0
COC(=O)[C@]12C[C@H](CC(=O)N3CCCCC3)C(=O)N(Cc3ccc4c(c3)OCO4)C1=C[C@H](C(C)C)O[C@@H]2C1CC1	nt	nt	1	nt	nt
CCC(CC)NC(=O)O[C@H]1CC[C@@]23CCCN2C(=O)CCC[C@H]3C1	nt	nt	-2	nt	nt
COc1ccc(C(=O)O[C@@H]2CCC[C@@]3(C(=O)N(Cc4ccccc4)c4ccccc43)[C@H]2NC(=O)CCc2ccccc2)cc1OC	nt	nt	5	nt	nt
CN(C)c1ccc(/C=C(\C#N)C(=O)NCc2ccco2)cc1	-3	nt	nt	nt	nt
CCOc1cc2[nH]c(=S)n(CCC(=O)NCc3ccco3)c(=O)c2cc1OCC	0	4	27*	2	-1
O=C(Nc1cccc(-c2nc3ncccc3o2)c1)c1cc2ccccc2o1	-4	-59	-3	-1	nt
COc1cccc(-c2nnc3sc(-c4ccccc4)nn23)c1	2	-30	4	8	nt
CCOC(=O)c1cnc2cc(-c3ccc(Cl)cc3)nn2c1N	5	-30	20*	1	0
Cc1ccc(S(=O)(=O)N2CCN(C(=O)CNC(=O)c3sc4ccccc4c3Cl)CC2)cc1	2	-3	23*	0	5
CCN(CC)C(=O)CC[C@H]1CC[C@]2(CCCN(C(=O)c3ccno3)C2)O1	nt	nt	2	nt	nt
CCOC(=O)c1c(NC(=O)c2cc3n(n2)C(C(F)(F)F)CC(c2ccccc2)N3)sc(C)c1C (stereo not given)	2	-5	36*	-2	6
CC1(c2ccc3ccccc3c2)NC(=O)N(CC(=O)N2CCC(C(N)=O)CC2)C1=O (stereo not given)	-3	-12	2	0	nt
CCc1cc(=O)oc2c(C)c(OCC(=O)NCc3ccccn3)ccc12	-1	12	30*	0	23*
CN(C)C(=O)CSc1nc(-c2cccs2)c(-c2cccs2)[nH]1	0	-9	22*	0	24*
CCOC(=O)c1sc(NC(=O)c2ccccc2OCC)nc1C	2	-45	36*	-1	4
C=C(C)CSc1cc(C)c(C#N)c2nc3ccccc3n12	0	-31	-7	1	nt
COc1cccc(-c2nc(CS(=O)(=O)CC(=O)NCCCc3ccccc3)c(C)o2)c1	-1	14	60*	4	37*	RORg counter=>40
COc1ccc(OC)c(-c2cc(C(=O)Nc3cc(C)on3)no2)c1	-4	8	21*	3	16
CCOc1ccc(-c2nnn(CC(=O)c3cc(OC)ccc3OC)n2)cc1	2	-14	19*	-2	5
CCc1nnc(NC(=O)C2CCN(c3ncnc4sc(C)c(C)c34)CC2)s1	4	6	35*	-1	6
Cc1sc(NC(=O)Cc2ccc3c(c2)OCO3)nc1-c1ccc2c(c1)CCN2C(=O)c1ccc(F)cc1	2	12	3	-2	nt
CSc1nc2ccc3nc(NC(=O)c4ccccc4)sc3c2s1	1	-46	38*	1	6
CCn1c(/C=C/c2c(C)[nH]c3ccccc23)nc2ccccc2c1=O	1	2	59*	-1	29*
Cc1cccc(NC(=S)NC2CC3CCCC(C2)N3Cc2ccccc2)c1C (stereo not given)	2	-23	-4	-1	nt
